{
  "source": "ChEMBL document CHEMBL4831540",
  "about": "“Discovery of Aficamten (CK-274), a Next-Generation Cardiac Myosin Inhibitor for the Treatment of Hypertrophic Cardiomyopathy” (J Med Chem, 2021)",
  "key": {"[1]": {"test": "Inhibition of full-length myosin ATPase activity in bovine cardiac myofibrils", "format": "subcellular, Bos taurus, Heart", "method_in_brief": "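Bovine cardiac myofibril ATPase assay run at a calcium level giving 75% of maximal activity.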"}, "[2]": {"test": "Metabolic stability in rat liver microsomes assessed as intrinsic clearance measured upto 90mins by HPLC/MS/MS analysis", "format": "ADME, Microsome", "details": "read-out: CLH"}, "[3]": {"test": "Plasma protein binding in rat plasma assessed as unbound concentration at 5 uM incubated for 6 hrs by HPLC analysis", "format": "ADME, cell-free"}, "[4]": {"test": "Clearance in Sprague-Dawley rat at 0.5 mg/kg", "format": "ADME, organism-based", "details": "in vivo"}, "[5]": {"test": "Plasma protein binding in rat assessed as unbound fraction", "format": "ADME, cell-free"}, "[6]": {"test": "Solubility of the compound at pH 6.8 by shake flask method", "format": "physicochemical", "details": "buffer", "method_in_brief": "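Shake-flask solubility at pH 6.8; solid form not characterized.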"}, "[7]": {"test": "Half life in Sprague-Dawley rat at 1 mg/kg", "format": "ADME, organism-based", "details": "in vivo", "method_in_brief": "(§1)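 Rat PK with iv and po administration at 1 mg/kg. Clearance and half-life came from the iv arm, and bioavailability from the iv/po comparison.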"}, "[8]": {"test": "Clearance in mouse at 0.5 mg/kg, iv", "format": "ADME, organism-based", "details": "in vivo", "method_in_brief": "(§2)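 Multi-species PK study in male animals, n = 3 per group (dog IV arm n = 2). Iv and oral dosing with plasma concentration–time profiles yielding Cmax, tmax, AUC0–t, CL, Vss, t1/2 and F.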"}, "[9]": {"test": "Half life in mouse at 0.5 mg/kg, iv", "format": "ADME, organism-based", "details": "in vivo", "method_in_brief": "as §2"}, "[10]": {"test": "Half life in mouse at 1 mg/kg, po", "format": "ADME, organism-based", "details": "in vivo", "method_in_brief": "as §2"}, "[11]": {"test": "Clearance in Sprague-Dawley rat at 1 mg/kg, iv", "format": "ADME, organism-based", "details": "in vivo", "method_in_brief": "as §1"}, "[12]": {"test": "Tmax in Sprague-Dawley rat at 3 mg/kg, po", "format": "ADME, organism-based", "details": "in vivo", "method_in_brief": "(§3)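 Single iv or oral doses in male animals, 3 per group except dog iv (2 animals). Plasma concentration–time profiles gave Cmax, tmax, AUC0–t, clearance, steady-state volume of distribution, half-life and bioavailability.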"}, "[13]": {"test": "Oral bioavailability in Sprague-Dawley rat at 3 mg/kg", "format": "ADME, organism-based", "details": "in vivo", "method_in_brief": "as §3"}, "[14]": {"test": "Cmax in Sprague-Dawley rat at 8 mg/kg, po", "format": "ADME, organism-based", "parameters": "route oral, dose 8 mg/kg", "details": "in vivo", "method_in_brief": "as §2"}, "[15]": {"test": "Volume of distribution at steady state in Beagle dog at 1 mg/kg, iv", "format": "ADME, organism-based, Canis lupus familiaris", "details": "in vivo", "method_in_brief": "as §3"}, "[16]": {"test": "Half life in Beagle dog at 1 mg/kg, iv", "format": "ADME, organism-based, Canis lupus familiaris", "details": "in vivo", "method_in_brief": "as §2"}, "[17]": {"test": "Half life in Beagle dog at 1 mg/kg, po", "format": "ADME, organism-based, Canis lupus familiaris", "details": "in vivo", "method_in_brief": "as §2"}, "[18]": {"test": "Volume of distribution at steady state in cynomolgus monkey at 1 mg/kg, iv", "format": "ADME, organism-based, Macaca fascicularis", "details": "in vivo, read-out: Vdss", "method_in_brief": "as §3"}, "[19]": {"test": "Half life in cynomolgus monkey at 1 mg/kg, iv", "format": "ADME, organism-based, Macaca fascicularis", "details": "in vivo", "method_in_brief": "as §2"}, "Rattus norvegicus": {"tested_on": "Rattus norvegicus", "test": "Anti-hypertrophic cardiomyopathy in Sprague-Dawley rat assessed as reduction in fractional shortening at 4 mg/kg, po measured upto 24 hrs by echocardiography relative to control", "format": "functional", "parameters": "scale not given: the % may be the effect or the level left", "details": "time hrs <=24", "method_in_brief": "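Normal Sprague–Dawley rats were given single oral doses of 0.5–4 mg/kg. Left ventricular dimensions and fractional shortening were measured by echocardiography at selected time points over 24 h, relative to vehicle treatment.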"}, "[20]": {"test": "Ratio of IC50 to IC10 for anti-hypertrophic cardiomyopathy in po dosed Sprague-Dawley rat assessed as reduction in fractional shortening measured upto 24 hrs by echocardiography", "format": "functional", "details": "time hrs <=24", "method_in_brief": "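Sprague–Dawley rats received single oral doses from 0.5 to 4 mg/kg. LV dimensions and fractional shortening were read by echocardiography at set times over 24 h, with blood drawn at each reading for compound level. Concentrations giving 50% and 10% FS reduction were derived, and their IC50/IC10 ratio was calculated.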"}, "[21]": {"test": "Plasma protein binding in Sprague-Dawley rat assessed as unbound fraction", "format": "ADME"}, "Cytochrome P450 1A2": {"target": "T1, Cytochrome P450 1A2 (Homo sapiens, UniProt P05177)", "T1 sequence (P05177 whole entry)": "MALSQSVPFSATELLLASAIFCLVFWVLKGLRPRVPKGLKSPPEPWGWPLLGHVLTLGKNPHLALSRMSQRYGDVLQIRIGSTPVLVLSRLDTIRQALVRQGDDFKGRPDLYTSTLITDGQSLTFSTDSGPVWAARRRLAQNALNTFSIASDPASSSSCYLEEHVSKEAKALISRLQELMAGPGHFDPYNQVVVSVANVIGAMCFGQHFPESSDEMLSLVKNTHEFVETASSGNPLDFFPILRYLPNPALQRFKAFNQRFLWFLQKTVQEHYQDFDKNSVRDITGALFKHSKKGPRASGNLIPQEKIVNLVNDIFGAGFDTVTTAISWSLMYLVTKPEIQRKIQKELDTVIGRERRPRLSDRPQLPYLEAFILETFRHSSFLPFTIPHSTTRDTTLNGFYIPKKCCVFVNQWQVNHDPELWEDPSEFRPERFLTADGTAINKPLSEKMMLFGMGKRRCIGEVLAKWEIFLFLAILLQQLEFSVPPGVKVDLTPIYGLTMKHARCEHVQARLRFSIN", "test": "Inhibition of CYP1A2 in human liver microsomes assessed as phenacetin O-deethylation reaction incubated for 30 mins in presence of NADP by LC-MS/MS analysis", "format": "ADME"}, "Cytochrome P450 2B6": {"target": "T2, Cytochrome P450 2B6 (Homo sapiens, UniProt P20813)", "T2 sequence (P20813 whole entry)": "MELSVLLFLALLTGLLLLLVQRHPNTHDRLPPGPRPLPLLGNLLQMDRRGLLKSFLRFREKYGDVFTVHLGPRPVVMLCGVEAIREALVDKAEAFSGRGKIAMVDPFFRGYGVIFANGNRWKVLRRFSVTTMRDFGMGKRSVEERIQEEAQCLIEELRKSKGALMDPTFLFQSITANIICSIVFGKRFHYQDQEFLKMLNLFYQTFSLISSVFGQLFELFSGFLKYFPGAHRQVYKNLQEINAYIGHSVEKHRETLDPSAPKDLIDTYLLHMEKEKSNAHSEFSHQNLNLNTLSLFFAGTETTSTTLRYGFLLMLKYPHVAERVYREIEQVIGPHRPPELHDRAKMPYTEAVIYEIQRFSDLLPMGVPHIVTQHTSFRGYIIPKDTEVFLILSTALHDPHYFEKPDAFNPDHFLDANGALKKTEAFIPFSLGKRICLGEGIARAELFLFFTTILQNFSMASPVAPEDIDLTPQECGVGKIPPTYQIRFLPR", "test": "Inhibition of CYP2B6 in human liver microsomes assessed as bupropion hydroxylation reaction incubated for 30 mins in presence of NADP by LC-MS/MS analysis", "format": "ADME"}, "Cytochrome P450 2C19": {"target": "Cytochrome P450 2C19 (Homo sapiens, UniProt P33261)", "sequence (P33261 whole entry)": "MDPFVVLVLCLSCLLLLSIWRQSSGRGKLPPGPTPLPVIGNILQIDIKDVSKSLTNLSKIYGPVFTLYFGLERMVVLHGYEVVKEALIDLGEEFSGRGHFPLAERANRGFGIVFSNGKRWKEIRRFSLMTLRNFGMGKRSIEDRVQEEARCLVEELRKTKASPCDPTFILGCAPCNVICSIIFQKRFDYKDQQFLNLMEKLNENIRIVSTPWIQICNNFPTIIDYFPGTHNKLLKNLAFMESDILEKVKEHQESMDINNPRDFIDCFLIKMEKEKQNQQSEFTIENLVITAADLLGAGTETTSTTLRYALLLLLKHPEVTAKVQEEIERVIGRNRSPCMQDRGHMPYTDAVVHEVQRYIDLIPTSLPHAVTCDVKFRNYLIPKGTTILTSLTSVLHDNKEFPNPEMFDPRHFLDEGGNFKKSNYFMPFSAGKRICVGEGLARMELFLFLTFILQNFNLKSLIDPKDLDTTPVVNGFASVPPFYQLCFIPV", "test": "Inhibition of CYP2C19 in human liver microsomes assessed as mephenytoin 4-hydroxylation reaction incubated for 30 mins in presence of NADP by LC-MS/MS analysis", "format": "ADME"}, "Cytochrome P450 3A4 [22]": {"target": "T3, Cytochrome P450 3A4 (Homo sapiens, UniProt P08684)", "test": "Inhibition of CYP3A4 in human liver microsomes assessed as midazolam 1'-hyrozylation reaction incubated for 30 mins in presence of NADP by LC-MS/MS analysis", "format": "ADME"}, "Cytochrome P450 3A4 [23]": {"target": "T3, Cytochrome P450 3A4", "test": "Inhibition of CYP3A4 in human liver microsomes assessed as testosterone 6-beta-hydroxylation reaction incubated for 30 mins in presence of NADP by LC-MS/MS analysis", "format": "ADME"}, "Cytochrome P450 3A4 [24]": {"target": "T3, Cytochrome P450 3A4", "test": "Inhibition of CYP3A4 in human liver microsomes incubated for 30 mins in presence of NADP by LC-MS/MS analysis"}},
  "data": [
    {"smiles": "CCc1nc(-c2ccc3c(c2)CC[C@H]3NC(=O)c2cnn(C)c2)no1", "note": "[AFICAMTEN]", "values": [
      {"measurement": "IC50", "setting": "[1]", "value": 1.4, "unit": "µM"},
      {"measurement": "CLint scaled", "setting": "[2]", "value": "< 21", "unit": "mL/min/kg"},
      {"measurement": "fraction unbound at 6 h, 5 µM", "setting": "[3]", "value": 0.018},
      {"measurement": "clearance", "setting": "[4]", "value": 2, "unit": "mL/min/kg"},
      {"measurement": "fraction unbound", "setting": "[5]", "value": 0.018},
      {"measurement": "solubility thermodynamic", "setting": "[6]", "value": 97, "unit": "µM"},
      {"measurement": "half-life", "setting": "[7]", "value": 3, "unit": "h"},
      {"measurement": "clearance", "setting": "[8]", "value": 8.8, "unit": "mL/min/kg"},
      {"measurement": "half-life", "setting": "[9]", "value": 4.5, "unit": "h"},
      {"measurement": "half-life", "setting": "[10]", "value": 3.4, "unit": "h"},
      {"measurement": "clearance", "setting": "[11]", "value": 2.1, "unit": "mL/min/kg"},
      {"measurement": "Tmax", "setting": "[12]", "value": 0.42, "unit": "h"},
      {"measurement": "bioavailability", "setting": "[13]", "value": 58, "unit": "%"},
      {"measurement": "Cmax", "setting": "[14]", "value": 8440, "unit": "ng/mL"},
      {"measurement": "Vd", "setting": "[15]", "value": 10.5, "unit": "L/kg"},
      {"measurement": "half-life", "setting": "[16]", "value": 33.8, "unit": "h"},
      {"measurement": "half-life", "setting": "[17]", "value": 28.7, "unit": "h"},
      {"measurement": "Vd", "setting": "[18]", "value": 7.76, "unit": "L/kg"},
      {"measurement": "half-life", "setting": "[19]", "value": 8.1, "unit": "h"},
      {"measurement": "Activity", "setting": "Rattus norvegicus", "value": 70, "unit": "%"},
      {"measurement": "Ratio", "setting": "[20]", "value": 9.9},
      {"measurement": "fraction unbound", "setting": "[21]", "value": 0.018},
      {"measurement": "IC50", "setting": "Cytochrome P450 1A2", "value": "> 100", "unit": "µM"},
      {"measurement": "IC50", "setting": "Cytochrome P450 2B6", "value": "> 100", "unit": "µM"},
      {"measurement": "IC50", "setting": "Cytochrome P450 2C19", "value": "> 100", "unit": "µM"},
      {"measurement": "IC50", "setting": "Cytochrome P450 3A4 [22]", "value": "> 100", "unit": "µM"},
      {"measurement": "IC50", "setting": "Cytochrome P450 3A4 [23]", "value": "> 100", "unit": "µM"},
      {"measurement": "IC50", "setting": "Cytochrome P450 3A4 [24]", "value": "> 100", "unit": "µM"}
    ]}
  ]
}
